Legend:
Glycine max [1] = experiment: Phytotoxicity against Glycine max (soybean) plant assessed as growth inhibition at 150 g of active ingredient/ha administered using post-emergence treatment measured 30 days post treatment protocol under greenhouse conditions; format: organism-based; settings: in vivo, other, 720 h
Method in brief: (§1)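 Compounds were formulated as 100 g/L emulsified concentrates in DMF with TW-80 as emulsifier, then diluted with water to the required concentration. They were applied postemergence to pot-grown plants in a greenhouse. The soil was clay, pH 6.5, with 1.6% organic matter, 37.3% clay particles and CEC 12.1 mol/kg. Sulfentrazone served as the reference control.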

Zea mays = experiment: Phytotoxicity against Zea mays (maize) plant assessed as growth inhibition at 300 g of active ingredient/ha administered using post-emergence treatment measured 30 days post treatment protocol under greenhouse conditions; format: organism-based; settings: in vivo, other, 720 h; method in brief: as §1
Portulaca oleracea [2] = experiment: Herbicidal activity against Portulaca oleracea assessed as growth inhibition at 75 g of active ingredient/ha administered using post-emergence treatment measured 15 days post treatment protocol under greenhouse conditions; format: functional
Method in brief: (§2)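 Test agents were formulated as 100 g/L emulsified concentrates (DMF solvent, TW-80 emulsifier), diluted with water and sprayed postemergence on pot-grown weeds. Seeds were sown 1-3 cm deep in clay soil (pH 6.5, 1.6% organic matter, 37.3% clay, CEC […]) and grown at 15–30 °C in a greenhouse. Dicots were treated at the two-leaf stage. Untreated and DMF-treated plants served as controls. Activity was scored visually 15 days after treatment.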

Glycine max [3] = experiment: Phytotoxicity against Glycine max (soybean) plant assessed as growth inhibition at 450 g of active ingredient/ha administered using post-emergence treatment measured 30 days post treatment protocol under greenhouse conditions; format: organism-based; settings: in vivo, other, 720 h; method in brief: as §1
Senna tora = experiment: Herbicidal activity against Senna tora assessed as growth inhibition at 75 g of active ingredient/ha administered using post-emergence treatment measured 15 days post treatment protocol under greenhouse conditions; format: functional; method in brief: as §2
Brassica napus = experiment: Phytotoxicity against Brassica napus (oilseed rape) assessed as growth inhibition at 150 g of active ingredient/ha administered using post-emergence treatment measured 30 days post treatment protocol under greenhouse conditions; format: organism-based; settings: in vivo, other, 720 h; method in brief: as §1
Triticum aestivum = experiment: Phytotoxicity against Triticum aestivum (wheat) plant assessed as growth inhibition at 150 g of active ingredient/ha administered using post-emergence treatment measured 30 days post treatment protocol under greenhouse conditions; format: organism-based; settings: in vivo, other, 720 h; method in brief: as §1
Amaranthus retroflexus = experiment: Herbicidal activity against Amaranthus retroflexus assessed as growth inhibition at 150 g of active ingredient/ha administered using post-emergence treatment measured 15 days post treatment protocol under greenhouse conditions; format: functional; method in brief: as §2
Glycine max [4] = experiment: Phytotoxicity against Glycine max (soybean) plant assessed as growth inhibition at 300 g of active ingredient/ha administered using post-emergence treatment measured 30 days post treatment protocol under greenhouse conditions; format: organism-based; settings: in vivo, other, 720 h; method in brief: as §1
Digitaria sanguinalis = experiment: Herbicidal activity against Digitaria sanguinalis (hairy crabgrass) assessed as growth inhibition at 37.5 g of active ingredient/ha administered using post-emergence treatment measured 15 days post treatment protocol under greenhouse conditions; format: functional; method in brief: as §2
Portulaca oleracea [5] = experiment: Herbicidal activity against Portulaca oleracea assessed as growth inhibition at 37.5 g of active ingredient/ha administered using post-emergence treatment measured 15 days post treatment protocol under greenhouse conditions; format: functional; method in brief: as §2
Echinochloa crus-galli = experiment: Herbicidal activity against Echinochloa crus-galli (barnyard grass) assessed as growth inhibition at 37.5 g of active ingredient/ha administered using post-emergence treatment measured 15 days post treatment protocol under greenhouse conditions; format: functional; method in brief: as §2
Brassica juncea [6] = experiment: Herbicidal activity against Brassica juncea assessed as growth inhibition at 150 g of active ingredient/ha administered using post-emergence treatment measured 15 days post treatment protocol under greenhouse conditions; format: functional; method in brief: as §2
Brassica juncea [7] = experiment: Herbicidal activity against Brassica juncea assessed as growth inhibition at 75 g of active ingredient/ha administered using post-emergence treatment measured 15 days post treatment protocol under greenhouse conditions; format: functional; method in brief: as §2
Portulaca oleracea [8] = experiment: Herbicidal activity against Portulaca oleracea assessed as growth inhibition at 150 g of active ingredient/ha administered using post-emergence treatment measured 15 days post treatment protocol under greenhouse conditions; format: functional; method in brief: as §2
Setaria viridis = experiment: Herbicidal activity against Setaria viridis (green foxtail) assessed as growth inhibition at 150 g of active ingredient/ha administered using post-emergence treatment measured 15 days post treatment protocol under greenhouse conditions; format: functional; method in brief: as §2
Gossypium hirsutum = experiment: Phytotoxicity against Gossypium hirsutum (cotton) plant assessed as growth inhibition at 450 g of active ingredient/ha administered using post-emergence treatment measured 30 days post treatment protocol under greenhouse conditions; format: organism-based; settings: in vivo, other, 720 h; method in brief: as §1
[9] = Phytotoxicity against Glycine max (soybean) plant assessed as growth inhibition at 75 g of active ingredient/ha administered using post-emergence treatment measured 30 days post treatment protocol under greenhouse conditions; format: organism-based; settings: in vivo, read-out: GI; method in brief: as §1
Chenopodium album = experiment: Herbicidal activity against Chenopodium album assessed as growth inhibition at 150 g of active ingredient/ha administered using post-emergence treatment measured 15 days post treatment protocol under greenhouse conditions; format: functional; method in brief: as §2
Brassica juncea [10] = experiment: Herbicidal activity against Brassica juncea assessed as growth inhibition at 37.5 g of active ingredient/ha administered using post-emergence treatment measured 15 days post treatment protocol under greenhouse conditions; format: functional; method in brief: as §2
Cerastium arvense = experiment: Herbicidal activity against Cerastium arvense assessed as growth inhibition at 37.5 g of active ingredient/ha administered using post-emergence treatment measured 15 days post treatment protocol under greenhouse conditions; format: functional; method in brief: as §2
[11] = Phytotoxicity against Zea mays (maize) plant assessed as growth inhibition at 75 g of active ingredient/ha administered using post-emergence treatment measured 30 days post treatment protocol under greenhouse conditions; format: organism-based; settings: in vivo, read-out: GI; method in brief: as §1

Q: For `CCS(=O)(=O)Nc1cc(-n2nc(C)n(Cc3ccccc3/C(=N\OC)C(=O)OC)c2=O)c(F)cc1Cl`, which Activity (Glycine max [1]) is on record?
A: Its Activity is “Toxic”.

Q: What about the Activity (Zea mays) of the same compound?
A: Its Activity is “Toxic”.

Q: What about the “growth inhibition (GI)” value (Portulaca oleracea [2]) of the same compound?
A: The value was 100%.

Q: And the Activity (Glycine max [3])?
A: Its Activity is “Toxic”.

Q: And the “growth inhibition (GI)” value (Senna tora)?
A: The value was >80%.

Q: What about the Activity (Brassica napus) of the same compound?
A: The Activity was “Toxic”.

Q: And the Activity (Triticum aestivum)?
A: The Activity was “Toxic”.

Q: And the “growth inhibition (GI)” value (Amaranthus retroflexus)?
A: Its value is 100%.

Q: And the Activity (Glycine max [4])?
A: The Activity was “Toxic”.

Q: What about the “growth inhibition (GI)” value (Digitaria sanguinalis) of the same compound?
A: Its value is 50%.

Q: And the “growth inhibition (GI)” value (Portulaca oleracea [5])?
A: The value was 100%.

Q: And the “growth inhibition (GI)” value (Echinochloa crus-galli)?
A: Its value is <50%.

Q: And the “growth inhibition (GI)” value (Brassica juncea [6])?
A: Its value is >80%.

Q: And the “growth inhibition (GI)” value (Brassica juncea [7])?
A: Its value is >80%.

Q: What about the “growth inhibition (GI)” value (Portulaca oleracea [8]) of the same compound?
A: Its value is 100%.

Q: And the “growth inhibition (GI)” value (Setaria viridis)?
A: The value was 50%.

Q: And the Activity (Gossypium hirsutum)?
A: Its Activity is “Toxic”.

Q: What about the inhibition at 720 h [9] of the same compound?
A: Its inhibition at 720 h is 60%.

Q: What about the “growth inhibition (GI)” value (Chenopodium album) of the same compound?
A: Its value is >80%.

Q: What about the “growth inhibition (GI)” value (Brassica juncea [10]) of the same compound?
A: Its value is >80%.

Q: What about the “growth inhibition (GI)” value (Cerastium arvense) of the same compound?
A: The value was >80%.

Q: And the inhibition at 720 h [11]?
A: Its inhibition at 720 h is 40%.

Source: ChEMBL document CHEMBL3046880, “Syntheses and herbicidal activities of novel triazolinone derivatives” (J Agric Food Chem, 2008)
